Laboratory results taken from ChEMBL document CHEMBL1146497, “Antifouling activity of brominated cyclopeptides from the marine sponge Geodia barretti” (J Nat Prod, 2004).
The source made the active and inactive calls. The rule behind the calls is not given here.

Legend:
Assay type in all cases: functional, organism-based
Amphibalanus improvisus [1] = experiment: Antifouling activity against Balanus improvisus […] assessed as inhibition of cyprid larval settlement
Procedure, shortened: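 Competent B. improvisus cyprids (20 ± 2 per dish) were exposed in 10 mL filtered seawater (0.2 µm), with four replicates and filtered-seawater controls. Test substances were dissolved in milliQ water and diluted into seawater as three tenfold concentration steps. Settled, living-unsettled and dead cyprids were scored as percentages.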

Amphibalanus improvisus [2] = experiment: Antifouling activity against Balanus improvisus […] assessed as inhibition of cyprid larval settlement at 0.1 to 10 uM after 3 to 4 days relative to control
Procedure, shortened: (§1)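 Competent Balanus improvisus cyprids (20 ± 2 per dish) in 10 mL filtered seawater (0.2 µm) containing test substance, dissolved first in milliQ water. Four replicate dishes per concentration, with filtered-seawater dishes as controls. Settled, living unsettled and dead cyprids were scored as percentages.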

Amphibalanus improvisus [3] = experiment: Antifouling activity against Balanus improvisus […] assessed as inhibition of cyprid larval settlement at 1.9 uM after 3 to 4 days relative to control; procedure, shortened: as §1

| Compound | LC50 (Amphibalanus improvisus [1]) [µg/mL] | Activity (Amphibalanus improvisus [2]) | Activity (Amphibalanus improvisus [3]) |
| --- | --- | --- | --- |
| N=C(N)NCCCC1NC(=O)C(Cc2c[nH]c3cc(Br)ccc23)NC1=O.O=C(O)C(F)(F)F (stereo unspecified) | 4 | Active |  |
| N=C(N)NCCC[C@H](N)C(=O)O |  | inactive |  |
| N=C(N)NCCC[C@@H]1NC(=O)/C(=C/c2c[nH]c3cc(Br)ccc23)NC1=O.O=C(O)C(F)(F)F | 0.4 | Active | Active |
| NC(Cc1c[nH]c2ccc(Br)cc12)C(=O)O (racemic) |  | inactive |  |
| N[C@@H](Cc1c[nH]c2ccccc12)C(=O)O |  | inactive |  |
| tributyltin-oxide | 0.09 |  |  |
| NC(Cc1c[nH]c2cc(Br)ccc12)C(=O)O (racemic) |  | inactive |  |
| NC(Cc1c[nH]c2cc(F)ccc12)C(=O)O (racemic) |  | inactive |  |
